We go through two substances from publication PMC3838204 (Journal of the American Chemical Society, 2013).

A short description of the data set: Hydrolysis of peptide-thioester. It counts as physicochemical. In outline: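 The Asp peptide-thioester (~2 mM) was incubated with Cys-peptide (~2.4 mM) in helium-purged buffer: 6 M Gu·HCl, 200 mM Na2HPO4, 10 mM TCEP·HCl, 20 mM MPAA, pH 7.0, RT, 18–24 h. Monitoring was by LC-MS and RP-HPLC (210 nm). Control omitted Cys-peptide and MPAA, at pH 6.8 for 19 h. The thioester was also examined after HF deprotection/cleavage.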

On to LYRAD-^αCOSR`, for which the “hydrolysis of the peptide-thioester after HF deprotection and cleavage” value (after HF deprotection and cleavage) is recorded as “no hydrolysis”. Moreover, the “hydrolyzed product formed from the peptide-thioester” value (control in absence of the Cys-peptide and without added MPAA, 19 h, pH 6.8) is recorded as “about 30%”. Moreover, the “hydrolysis of the peptide-thioester during the ligation reaction” value (ligation conditions: 6 M guanidine hydrochloride, 200 mM Na2HPO4, 10 mM TCEP, 20 mM MPAA, pH 7.0, RT, 18–24 hours, LC-MS) is “nor was significant hydrolysis”.

On to LYRAX-^αCOSR` [−Glu-α-thioester], for which the “hydrolysis of the thioester, control” value (control in absence of the Cys-peptide and without added MPAA) was “no significant hydrolysis”.
